ChEMBL document CHEMBL1131115, “Strategies to target kyotorphin analogues to the brain” (1998)
Where a SMILES comes first, the peptide text is derived from it.

Species on record: Rattus norvegicus
Test: Compound was evaluated for brain targeted delivery system by Tail flick latency as an index of spinal cord mediated analgesia in rats
Assay type: functional
How it was run: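 Male Sprague-Dawley rats, 250-300 g, housed singly at ~25 °C. Compounds in 0.2 mL propylene glycol:DMSO (2:1) given iv via tail vein, 0.0223 mmol/kg (equivalent to 7.5 mg/kg kyotorphin); dose-response range 0.0030-0.0223 mmol/kg. Tail-flick meter, beam set for 7-8 s baseline latency. Baseline 10 min pre-dose, then 15 min to 6 h. Six rats per group; mean ± SE, ANOVA.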

SMILES	Latency time [s]
CC(C)CCCC(C)C1CCC2C3CC=C4CC(OC(=O)C(CCCC[n+]5cccc(C(N)=O)c5)NC(=O)C(N)Cc5ccc(O)cc5)CCC4(C)C3CCC12C (configuration not stated)	17
CC(C)CCCC(C)C1CCC2C3CC=C4CC(OC(=O)C(CCCCN5C=CCC(C(N)=O)=C5)NC(=O)C(Cc5ccc(O)cc5)NC(=O)OC(C)(C)C)CCC4(C)C3CCC12C (configuration not stated)	26
CC(C)CCCC(C)C1CCC2C3CC=C4CC(OC(=O)C(CCCC[n+]5cccc(C(N)=O)c5)NC(=O)[C@H](Cc5ccc(O)cc5)NC(=O)OC(C)(C)C)CCC4(C)C3CCC12C (some centres not stated)	10
NC(=O)C1=CN(CCCC[C@H](NC(=O)[C@@H](N)Cc2ccc(O)cc2)C(=O)O)C=CC1	10
CC(C)CCCC(C)C1CCC2C3CC=C4CC(OC(=O)C(CCCCN)NC(=O)[C@H](Cc5ccc(O)cc5)NC(=O)OC(C)(C)C)CCC4(C)C3CCC12C (some centres not stated)	10
NCCCC[C@H](NC(=O)[C@@H](N)Cc1ccc(O)cc1)C(=O)O (H-Tyr-Lys-OH)	11
NC(N)=NCCC[C@H](NC(=O)[C@@H](N)Cc1ccc(O)cc1)C(=O)O [KYOTORPHIN]	11
